The values that follow come from ChEMBL document CHEMBL1135426, “Synthesis, receptor potency, and selectivity of halogenated diphenylpiperidines as serotonin 5-HT2A ligands for PET or SPECT brain imaging” (J Med Chem, 2002).

pKi: −log10 of the molar value.

As usually defined, the pKi is the negative decadic logarithm of the Ki, by convention in mol/L. The low end stands for a large Ki, the high end for a small Ki. Broadly, the Ki is the dissociation constant of the complex between target and ligand, obtained from inhibition or displacement.

Test [1] concerns the target 5-hydroxytryptamine receptor 2A (Homo sapiens, UniProt P28223). Put plainly: Tested on genetically transfected COS7 cell membranes selectively expressing human 5-hydroxytryptamine 2A receptor, using [3H]ketanserin as radioligand. The format is cell-based, COS-7. The essentials: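 Membranes of transfected COS-7 cells expressing human 5-HT2A, with 1.0 nM [3H]ketanserin, room temperature, 60 min. 10 µM altanserin as blank. Filtration and scintillation counting. Competition curves over ≥6 concentrations yield IC50 ± SE. Ki obtained by Cheng-Prusoff from the radioligand apparent Kd.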

The target in test [2] is T1, 5-hydroxytryptamine receptor 2C (Homo sapiens, UniProt P28335).
T1 sequence (P28335 whole entry): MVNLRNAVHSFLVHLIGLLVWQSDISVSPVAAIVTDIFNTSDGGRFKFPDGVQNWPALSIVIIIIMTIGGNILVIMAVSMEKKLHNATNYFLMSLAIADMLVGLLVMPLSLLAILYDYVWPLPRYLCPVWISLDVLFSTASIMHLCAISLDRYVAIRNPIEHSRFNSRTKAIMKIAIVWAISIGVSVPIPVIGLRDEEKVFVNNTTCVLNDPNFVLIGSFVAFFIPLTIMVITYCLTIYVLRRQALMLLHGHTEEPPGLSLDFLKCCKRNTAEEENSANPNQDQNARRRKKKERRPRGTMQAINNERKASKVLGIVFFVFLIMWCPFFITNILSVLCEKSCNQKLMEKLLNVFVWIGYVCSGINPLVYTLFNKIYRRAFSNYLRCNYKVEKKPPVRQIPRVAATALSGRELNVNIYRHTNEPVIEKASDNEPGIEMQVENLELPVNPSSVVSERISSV
The experiment in a line: Tested on transfected cell membranes selectively expressing human 5-hydroxytryptamine 2C receptor using [3H]mesulergine. The essentials: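 Transfected cell membranes expressing human 5-HT2C, incubated with 0.80 nM [3H]mesulergine at room temperature for 60 min. Nonspecific binding with 10 µM clozapine. Filtration and scintillation counting. IC50 ± SE from concentration-inhibition curves, converted to Ki by Cheng-Prusoff using the radioligand Kd.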

In test [3] the target is 5-hydroxytryptamine receptor 6 (Homo sapiens, UniProt P50406). The experiment in a line: Tested on cell membranes from transfected cells selectively expressing human 5-hydroxytryptamine 6 receptor incubated with 1 nM [3H]LSD. The essentials: (§1)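 Membranes (1-10 µg protein) from transfected cells expressing human 5-HT6 or 5-HT7, incubated with 1 nM [3H]LSD, room temperature, 90 min, in the dark. 10 µM clozapine as blank. Filter harvest and tritium counting. IC50 from multi-concentration competition, converted to Ki via Cheng-Prusoff.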

For test [4], the target named is 5-hydroxytryptamine receptor 7 (Homo sapiens, UniProt P34969). Put plainly: Tested on cell membranes from transfected cells selectively expressing human 5-hydroxytryptamine 7 receptor incubated with 1 nM [3H]LSD. The essentials:
as §1

Test [5] concerns the target T2, Adrenergic receptor alpha-2 (Rattus norvegicus, UniProt P22086+P19328+P22909).
T2 sequence (P22086 whole entry): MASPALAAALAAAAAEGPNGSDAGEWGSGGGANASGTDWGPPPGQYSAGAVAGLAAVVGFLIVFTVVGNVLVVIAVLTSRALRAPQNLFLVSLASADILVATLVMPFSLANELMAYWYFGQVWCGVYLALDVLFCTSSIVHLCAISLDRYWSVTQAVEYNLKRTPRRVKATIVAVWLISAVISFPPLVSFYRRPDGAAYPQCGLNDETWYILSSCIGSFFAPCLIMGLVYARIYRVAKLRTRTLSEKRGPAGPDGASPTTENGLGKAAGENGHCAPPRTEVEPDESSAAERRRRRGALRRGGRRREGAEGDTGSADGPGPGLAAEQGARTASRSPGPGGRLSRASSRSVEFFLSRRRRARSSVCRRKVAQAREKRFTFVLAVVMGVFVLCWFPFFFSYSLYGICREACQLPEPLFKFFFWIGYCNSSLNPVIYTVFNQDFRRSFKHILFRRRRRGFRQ
T2 sequence (P19328 whole entry): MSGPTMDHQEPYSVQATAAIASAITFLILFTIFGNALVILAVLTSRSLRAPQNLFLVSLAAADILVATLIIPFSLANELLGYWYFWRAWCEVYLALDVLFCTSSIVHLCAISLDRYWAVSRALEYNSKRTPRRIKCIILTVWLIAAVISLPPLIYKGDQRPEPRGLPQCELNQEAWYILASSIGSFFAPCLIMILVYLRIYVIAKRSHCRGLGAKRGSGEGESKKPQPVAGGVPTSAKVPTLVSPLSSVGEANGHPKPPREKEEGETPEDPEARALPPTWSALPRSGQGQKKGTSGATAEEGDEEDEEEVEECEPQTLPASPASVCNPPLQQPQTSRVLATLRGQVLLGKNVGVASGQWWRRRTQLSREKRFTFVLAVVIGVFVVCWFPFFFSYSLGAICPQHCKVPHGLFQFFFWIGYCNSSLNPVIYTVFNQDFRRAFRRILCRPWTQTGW
T2 sequence (P22909 whole entry): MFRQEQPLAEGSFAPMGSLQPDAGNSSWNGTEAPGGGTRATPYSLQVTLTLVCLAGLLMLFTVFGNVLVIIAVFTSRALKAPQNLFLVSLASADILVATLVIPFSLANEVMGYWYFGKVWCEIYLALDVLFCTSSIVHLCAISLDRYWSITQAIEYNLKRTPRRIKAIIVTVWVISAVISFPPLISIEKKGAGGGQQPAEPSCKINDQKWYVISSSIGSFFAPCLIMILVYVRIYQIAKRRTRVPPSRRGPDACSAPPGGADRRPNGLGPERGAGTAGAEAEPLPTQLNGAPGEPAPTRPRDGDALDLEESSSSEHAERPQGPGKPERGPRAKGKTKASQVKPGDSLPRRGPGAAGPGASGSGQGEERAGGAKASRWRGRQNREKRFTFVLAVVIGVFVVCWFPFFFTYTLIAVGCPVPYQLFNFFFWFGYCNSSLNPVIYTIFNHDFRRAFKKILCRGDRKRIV
The experiment in a line: Binding affinity (Ki) at Alpha-2 adrenergic receptor homogenates of whole rat brain were incubated [3H]MK-912 for 80 min at room temperature, using […] as the blank agent. The format is tissue-based. The essentials: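 Whole rat brain homogenate (minus cerebellum) with 1.0 nM [3H]MK-912, 80 min at room temperature. 10 µM phentolamine defines nonspecific binding. Filter harvest and scintillation counting. Concentration-inhibition curves (≥6 concentrations) give IC50 ± SE, converted to Ki via Cheng-Prusoff with the radioligand's apparent Kd.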

The target of another test is D(2) dopamine receptor (Rattus norvegicus, UniProt P61169). Put plainly: Binding affinity (Ki) at Dopamine receptor D2 using rat caudate cells with nemonapride (0.075 nM) as a radioligand and […] as a blank agent. The essentials:
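Rat caudate-putamen homogenate incubated with 75 pM [3H]nemonapride at 30 °C for 90 min. Nonspecific binding defined with 10 µM haloperidol. Bound radioactivity collected on glass fiber filters and counted. IC50 ± SE from ≥6-concentration inhibition curves, converted to Ki by Cheng-Prusoff using the radioligand Kd.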

D(2) dopamine receptor, sequence (P61169 whole entry): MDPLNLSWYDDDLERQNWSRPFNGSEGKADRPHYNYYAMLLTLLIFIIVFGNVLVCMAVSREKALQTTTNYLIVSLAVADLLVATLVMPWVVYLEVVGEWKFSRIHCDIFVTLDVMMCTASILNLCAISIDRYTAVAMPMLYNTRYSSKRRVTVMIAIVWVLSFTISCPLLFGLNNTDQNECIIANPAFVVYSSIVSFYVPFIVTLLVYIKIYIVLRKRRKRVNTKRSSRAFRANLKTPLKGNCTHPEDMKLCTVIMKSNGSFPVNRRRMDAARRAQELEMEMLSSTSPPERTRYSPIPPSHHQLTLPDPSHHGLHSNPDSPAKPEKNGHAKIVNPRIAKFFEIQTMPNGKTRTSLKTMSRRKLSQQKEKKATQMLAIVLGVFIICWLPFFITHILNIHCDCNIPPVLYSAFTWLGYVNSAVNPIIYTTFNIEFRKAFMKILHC
5-hydroxytryptamine receptor 2A, sequence (P28223 whole entry): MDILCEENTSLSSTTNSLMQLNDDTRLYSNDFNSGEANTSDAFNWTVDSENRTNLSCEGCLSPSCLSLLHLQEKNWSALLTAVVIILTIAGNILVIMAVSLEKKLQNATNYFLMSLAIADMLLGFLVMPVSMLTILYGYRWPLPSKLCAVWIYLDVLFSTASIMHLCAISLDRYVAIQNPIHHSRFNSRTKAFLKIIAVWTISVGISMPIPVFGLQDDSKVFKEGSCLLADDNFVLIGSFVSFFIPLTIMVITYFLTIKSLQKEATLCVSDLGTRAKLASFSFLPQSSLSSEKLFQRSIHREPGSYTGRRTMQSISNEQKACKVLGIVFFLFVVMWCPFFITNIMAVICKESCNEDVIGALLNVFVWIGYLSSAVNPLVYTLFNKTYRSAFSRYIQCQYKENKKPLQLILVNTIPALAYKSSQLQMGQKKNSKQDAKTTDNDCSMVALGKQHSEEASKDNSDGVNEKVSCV
5-hydroxytryptamine receptor 6, sequence (P50406 whole entry): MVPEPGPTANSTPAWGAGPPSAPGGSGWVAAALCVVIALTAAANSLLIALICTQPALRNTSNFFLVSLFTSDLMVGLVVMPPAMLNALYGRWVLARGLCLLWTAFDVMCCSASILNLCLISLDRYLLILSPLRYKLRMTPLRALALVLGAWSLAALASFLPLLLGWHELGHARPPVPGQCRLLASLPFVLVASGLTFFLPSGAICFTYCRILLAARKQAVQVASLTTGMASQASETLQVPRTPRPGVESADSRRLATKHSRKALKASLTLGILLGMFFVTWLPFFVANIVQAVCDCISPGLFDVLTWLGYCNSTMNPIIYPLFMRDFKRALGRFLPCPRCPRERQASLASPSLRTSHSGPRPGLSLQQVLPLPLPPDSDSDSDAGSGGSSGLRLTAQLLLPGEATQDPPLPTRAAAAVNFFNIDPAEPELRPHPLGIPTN
5-hydroxytryptamine receptor 7, sequence (P34969 whole entry): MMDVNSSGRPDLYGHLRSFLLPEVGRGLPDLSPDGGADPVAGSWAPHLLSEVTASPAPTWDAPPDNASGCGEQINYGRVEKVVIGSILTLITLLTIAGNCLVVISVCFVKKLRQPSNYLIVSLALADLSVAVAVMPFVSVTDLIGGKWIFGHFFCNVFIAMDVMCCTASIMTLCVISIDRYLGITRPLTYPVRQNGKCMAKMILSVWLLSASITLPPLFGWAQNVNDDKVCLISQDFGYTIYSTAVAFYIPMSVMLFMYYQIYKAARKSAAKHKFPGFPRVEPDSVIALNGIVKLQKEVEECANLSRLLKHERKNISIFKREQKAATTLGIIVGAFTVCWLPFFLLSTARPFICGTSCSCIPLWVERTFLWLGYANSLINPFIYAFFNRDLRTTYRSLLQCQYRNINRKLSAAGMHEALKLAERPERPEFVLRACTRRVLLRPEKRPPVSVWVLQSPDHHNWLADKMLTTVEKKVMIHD

On to `O=C(c1ccc(F)cc1)C1CCN(CCc2cccc(I)c2)CC1`, for which the pKi in test [1] is 9.29; in test [2] it was 7.78; in test [3] it was 7.31; in test [4], 8.06; on D(2) dopamine receptor it was 7.29. In test [5], this compound displayed a Ki of 244 nM.
For the compound `OC(c1ccc(F)cc1)C1CCN(CCc2ccc(F)cc2)CC1` (stereo unspecified), the pKi in test [1] was 8.79; in test [2], 6.30; in test [3], < 5.00; in test [4], 5.87; on D(2) dopamine receptor it was < 5.00. Besides, the inhibition constant Ki in test [5] was determined as 1032 nM.
Regarding `O=C(c1ccc(F)cc1)C1CCN(CCc2ccc(I)cc2)CC1`, the pKi in test [1] was 8.44; in test [2], 6.84; in test [3] it was 6.52; in test [4], 8.14; at D(2) dopamine receptor, 6.75. The compound further showed a Ki in test [5] of 381 nM.
Turning to `O=C(c1ccc(F)cc1)C1CCN(CCc2ccccc2I)CC1`, the pKi in test [1] was 8.71; in test [2], 7.45; in test [3] it was 6.86; in test [4] it was 8.43; at D(2) dopamine receptor, 8.89. In addition, in test [5], the inhibition constant (Ki) came out at 140 nM.
As to `OC(c1ccc(F)cc1)C1CCN(CCc2ccccc2I)CC1` (stereo unspecified), the negative-log Ki (pKi) in test [1] was 9.04; in test [2], 7.54; in test [3], 6.37; in test [4], 7.00; at D(2) dopamine receptor, < 5.00. The inhibitory constant (Ki) in test [5] came to 813 nM.
For the compound `O=C(c1ccc(F)cc1)C1CCN(CCc2ccc(F)cc2)CC1`, the negative logarithm of the Ki (pKi) was 8.02 in test [1]; 6.31 in test [2]; 5.52 in test [3]; 7.20 in test [4]; 6.34 at D(2) dopamine receptor. The compound further showed a Ki in test [5] of 614 nM.
